ChEMBL document CHEMBL2086225, “Demethylwedelolactone derivatives inhibit invasive growth in vitro and lung metastasis of MDA-MB-231 breast cancer cells in nude mice” (Eur J Med Chem, 2012)
Active and inactive are the calls of the source. The calls are words filed in the database; no cut-off is given here.

Columns and labels:
[1] = target: T1, NF-kappa-B inhibitor alpha (Homo sapiens) (UniProt P25963); test: Inhibition of IkappaBalpha phosphorylation in human MDA-MB-231 cells after 12 hrs by Western blot analysis; assay type: cell-based
T1 sequence (whole entry): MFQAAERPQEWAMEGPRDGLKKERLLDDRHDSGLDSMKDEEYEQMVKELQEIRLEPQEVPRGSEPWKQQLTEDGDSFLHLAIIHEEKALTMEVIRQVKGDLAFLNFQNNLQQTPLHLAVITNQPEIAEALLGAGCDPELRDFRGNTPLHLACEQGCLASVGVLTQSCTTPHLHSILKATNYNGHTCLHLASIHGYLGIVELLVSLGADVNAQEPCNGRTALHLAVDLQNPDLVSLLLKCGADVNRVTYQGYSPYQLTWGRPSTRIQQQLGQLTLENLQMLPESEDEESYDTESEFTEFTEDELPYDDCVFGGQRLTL
Summary of the method: (§1)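 For the time course, cells exposed to 20 µM for various times; for dose response, 5, 10 or 20 µM for 12 h. Lysates immunoblotted with phospho-IκB-α and total IκB-α antibodies, HRP secondary, chemiluminescence detection, densitometry.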

MDA-MB-231 [2] = test: Antimetastatic activity against human MDA-MB-231 cells assessed as inhibition of wound closure activity up to 20 uM at 12 hrs by scratch motility assay; assay type: functional, cell-based
MDA-MB-231 [3] = test: Antiinvasive activity against human MDA-MB-231 cells pretreated for 12 hrs followed by compound-wash out measured after 12 hrs by Boyden chamber assay; assay type: functional, cell-based
Summary of the method: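 Cells pretreated 12 h, resuspended in serum-free medium (2 × 10^5 cells/ml) in upper chamber coated with Matrigel diluted 1:25; 10% FBS medium below. After 12 h, non-invaded cells removed; invaded cells methanol-fixed, Giemsa-stained, counted at 200× in 5 random fields per replicate (n = 4), averaged.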

[4] = target: Focal adhesion kinase 1 (Homo sapiens) (UniProt Q05397); test: Inhibition of FAK phosphorylation in human MDA-MB-231 cells after 12 hrs by Western blot analysis; assay type: cell-based
Focal adhesion kinase 1 (Homo sapiens), sequence (Q05397 2-1052 limits assumed): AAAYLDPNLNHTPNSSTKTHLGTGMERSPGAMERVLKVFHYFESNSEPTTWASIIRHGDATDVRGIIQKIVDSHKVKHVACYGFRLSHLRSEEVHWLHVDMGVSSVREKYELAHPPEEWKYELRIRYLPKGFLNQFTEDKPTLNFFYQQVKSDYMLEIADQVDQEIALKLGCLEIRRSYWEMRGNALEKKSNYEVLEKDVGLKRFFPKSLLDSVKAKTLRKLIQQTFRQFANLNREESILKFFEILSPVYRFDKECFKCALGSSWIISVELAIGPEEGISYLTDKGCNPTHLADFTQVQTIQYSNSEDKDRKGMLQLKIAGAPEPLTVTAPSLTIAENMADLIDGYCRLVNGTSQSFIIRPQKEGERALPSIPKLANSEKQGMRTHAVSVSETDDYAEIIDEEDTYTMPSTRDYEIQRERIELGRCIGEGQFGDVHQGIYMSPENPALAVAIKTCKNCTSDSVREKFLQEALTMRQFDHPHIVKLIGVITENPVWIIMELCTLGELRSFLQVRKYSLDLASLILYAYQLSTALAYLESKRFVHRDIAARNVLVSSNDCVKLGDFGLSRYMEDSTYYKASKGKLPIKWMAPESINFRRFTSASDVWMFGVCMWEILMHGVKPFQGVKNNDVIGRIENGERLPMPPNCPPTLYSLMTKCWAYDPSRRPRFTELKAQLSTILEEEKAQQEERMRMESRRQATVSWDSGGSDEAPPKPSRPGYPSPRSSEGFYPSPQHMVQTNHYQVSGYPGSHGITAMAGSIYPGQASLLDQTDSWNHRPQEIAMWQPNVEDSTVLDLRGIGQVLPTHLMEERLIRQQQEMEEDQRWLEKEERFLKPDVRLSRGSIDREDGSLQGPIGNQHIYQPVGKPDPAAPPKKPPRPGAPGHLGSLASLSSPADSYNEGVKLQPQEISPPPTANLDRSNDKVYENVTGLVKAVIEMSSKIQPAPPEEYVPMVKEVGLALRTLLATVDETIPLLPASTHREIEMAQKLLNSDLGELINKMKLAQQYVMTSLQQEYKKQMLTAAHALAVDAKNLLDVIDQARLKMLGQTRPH
Summary of the method: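 Cells exposed 0–20 µM for 12 h; lysates in RIPA buffer immunoblotted with phospho-FAK, total FAK and β-actin antibodies; HRP secondary, chemiluminescence, densitometry.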

SK-HEP1 = test: Antiinvasive activity against human SKHEP1 cells; assay type: functional, cell-based
MDA-MB-231 [5] = test: Antimetastatic activity against human MDA-MB-231 cells assessed as inhibition of anchorage-independent colony formation after 21 days by inverted microscopy; assay type: functional, cell-based
Summary of the method: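 Cells pretreated 0–20 µM for 24 h, then 5 × 10^3 cells suspended in 0.33% agarose with 10% FBS over 0.5% agarose base layer; grown at 37 °C, 5% CO2. Colonies counted after 21 days under inverted microscope at 40×; 3 independent experiments, means ± SD.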

[6] = target: Mitogen-activated protein kinase; ERK1/ERK2 (Homo sapiens) (UniProt P27361+P28482); test: Inhibition of ERK 1/2 phosphorylation in human MDA-MB-231 cells at 5 to 20 uM after 12 hrs by Western blot analysis; assay type: cell-based
Mitogen-activated protein kinase; ERK1/ERK2 (Homo sapiens), sequence (P27361 whole entry, looked up): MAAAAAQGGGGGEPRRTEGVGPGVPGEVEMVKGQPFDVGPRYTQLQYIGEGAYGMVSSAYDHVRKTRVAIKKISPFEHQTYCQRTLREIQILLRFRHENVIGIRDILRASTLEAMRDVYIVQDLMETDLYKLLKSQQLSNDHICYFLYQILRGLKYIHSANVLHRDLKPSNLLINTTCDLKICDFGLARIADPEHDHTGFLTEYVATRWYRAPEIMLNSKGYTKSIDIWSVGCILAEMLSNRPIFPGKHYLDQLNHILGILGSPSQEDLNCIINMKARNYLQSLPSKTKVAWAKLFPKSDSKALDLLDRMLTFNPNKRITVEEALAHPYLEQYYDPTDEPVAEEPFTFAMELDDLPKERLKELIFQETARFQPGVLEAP
Mitogen-activated protein kinase; ERK1/ERK2 (Homo sapiens), sequence (P28482 whole entry, looked up): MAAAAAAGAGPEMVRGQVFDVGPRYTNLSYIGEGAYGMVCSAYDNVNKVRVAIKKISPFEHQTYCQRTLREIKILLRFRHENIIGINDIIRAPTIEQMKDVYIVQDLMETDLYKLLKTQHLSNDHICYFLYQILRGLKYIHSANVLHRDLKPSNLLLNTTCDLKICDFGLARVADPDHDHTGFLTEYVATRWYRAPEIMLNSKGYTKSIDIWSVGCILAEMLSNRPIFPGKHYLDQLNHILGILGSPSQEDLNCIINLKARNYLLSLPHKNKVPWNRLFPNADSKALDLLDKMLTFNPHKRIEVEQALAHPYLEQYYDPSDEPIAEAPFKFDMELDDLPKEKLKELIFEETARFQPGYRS
Summary of the method: (§2)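 Cells exposed to 5, 10 or 20 µM for 12 h; lysed in RIPA buffer (pH 7.5) with protease/phosphatase inhibitors. 50–100 µg protein run on SDS-PAGE, transferred to nitrocellulose, probed with phospho-specific and total antibodies (β-actin loading control), HRP secondary, ECL detection, densitometry.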

MDA-MB-231 [7] = test: Downregulation of MMP2 expression in human MDA-MB-231 cells at 5 to 20 uM after 12 hrs by Western blot analysis; assay type: functional, cell-based; summary of the method: as §2
MDA-MB-231 [8] = test: Upregulation of TIMP2 expression in human MDA-MB-231 cells at 1 to 3.5 uM after 12 hrs by Western blot analysis; assay type: functional, cell-based
[9] = target: T1, NF-kappa-B inhibitor alpha (Homo sapiens); test: Inhibition of IkappaBalpha phosphorylation in human MDA-MB-231 cells at 5 to 20 uM after 12 to 24 hrs by Western blot analysis; assay type: cell-based
MDA-MB-231 [10] = test: Antiinvasive activity against human MDA-MB-231 cells assessed as F-actin reorganization at 20 uM incubated 24 hrs post-serum starvation measured after 12 hrs by TRITC-conjugated phalloidin staining method; assay type: functional, cell-based
Summary of the method: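 Cells seeded, serum-starved (0.1%) overnight, then exposed for 12 h in DMEM with 10% FBS. Fixed in 4% paraformaldehyde 10 min, permeabilized with 0.1% Triton X-100 5 min, F-actin stained with TRITC-phalloidin (500 ng/ml) 1 h; imaged by fluorescence microscopy at 100×.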

MDA-MB-231 [11] = test: Upregulation of TIMP1 expression in human MDA-MB-231 cells at 0.5 to 1 uM after 12 hrs by Western blot analysis; assay type: functional, cell-based
MDA-MB-231 [12] = test: Cytotoxicity against human MDA-MB-231 cells at 25 to 100 uM after 24 hrs by MTT assay; assay type: functional, cell-based
Summary of the method: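 Cells seeded at 5 × 10^4/well, grown 24 h in complete medium, exposed 0–100 µM for 24 h (control 0.2% DMSO). Medium replaced, MTT added for 4 h, formazan dissolved in DMSO, absorbance read at 570 nm.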

MDA-MB-231 [13] = test: Downregulation of MMP9 expression in human MDA-MB-231 cells at 0.5 to 1 uM after 12 hrs by Western blot analysis; assay type: functional, cell-based
[14] = target: 72 kDa type IV collagenase (Homo sapiens) (UniProt P08253); test: Inhibition of MMP2 in human MDA-MB-231 cells at 20 uM up to 12 hrs by gelatin-zymogrphy; assay type: cell-based
72 kDa type IV collagenase (Homo sapiens), sequence (P08253 110-660 limits assumed): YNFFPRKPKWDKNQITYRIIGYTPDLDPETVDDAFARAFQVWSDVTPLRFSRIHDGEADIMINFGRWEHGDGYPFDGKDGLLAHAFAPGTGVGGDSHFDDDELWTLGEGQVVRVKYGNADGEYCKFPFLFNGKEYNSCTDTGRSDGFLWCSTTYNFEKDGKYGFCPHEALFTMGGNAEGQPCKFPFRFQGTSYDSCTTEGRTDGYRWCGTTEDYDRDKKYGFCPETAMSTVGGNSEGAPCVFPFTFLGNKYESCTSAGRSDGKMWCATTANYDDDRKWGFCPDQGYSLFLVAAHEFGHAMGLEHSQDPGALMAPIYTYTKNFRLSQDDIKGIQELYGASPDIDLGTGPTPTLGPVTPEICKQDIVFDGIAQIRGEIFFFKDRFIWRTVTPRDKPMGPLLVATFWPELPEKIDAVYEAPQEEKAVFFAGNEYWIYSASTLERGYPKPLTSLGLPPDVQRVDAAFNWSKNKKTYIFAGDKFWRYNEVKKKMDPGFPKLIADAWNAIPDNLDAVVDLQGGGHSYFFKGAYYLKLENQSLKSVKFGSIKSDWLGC
Summary of the method: (§3)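 Cells seeded at 4 × 10^5 cells/ml overnight, exposed to 20 µM for 0–12 h. Conditioned media run on 8% SDS-PAGE containing 0.1% gelatin (150 V, 3 h), SDS removed with 2% Triton X-100 washes, gels incubated in 10 mM CaCl2, 40 mM Tris-HCl pH 8.0 for 16 h at 37 °C, Coomassie-stained.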

MDA-MB-231 [15] = test: Upregulation of TIMP1 expression in human MDA-MB-231 cells at 0.2 to 0.8 uM after 12 hrs by Western blot analysis; assay type: functional, cell-based
[16] = target: T1, NF-kappa-B inhibitor alpha (Homo sapiens); test: Inhibition of IkappaBalpha phosphorylation in human MDA-MB-231 cells at 5 to 20 uM after 3 to 24 hrs by Western blot analysis; assay type: cell-based; summary of the method: as §1
MDA-MB-231 [17] = test: Antiinvasive activity against human MDA-MB-231 cells xenografted in athymic nude BALB/c mouse assessed as decrease in lung size at 5 and 20 mg/kg, ip administered 3 times per week starting 1 week prior to xenografting measured after 5 weeks relative to control; assay type: functional, organism-based; parameters: dose 20 mg/kg
Summary of the method: (§4)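 Female six-week-old BALB/c-nu mice (n = 6/group) dosed i.p. 3 times/week for 5 weeks (100 µl vehicle, or PBS). After 1 week, 1 × 10^6 cells injected into tail vein. Mice euthanized 4 weeks post-injection; lungs photographed, weighed, and H&E/hematoxylin sections examined for tumor cells. Means ± SD; one-way ANOVA with Dunnett's test.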

MDA-MB-231 [18] = test: Antiinvasive activity against human MDA-MB-231 cells xenografted in athymic nude BALB/c mouse assessed as decrease in lung weight at 5 and 20 mg/kg, ip administered 3 times per week starting 1 week prior to xenografting measured after 5 weeks relative to control; assay type: functional, organism-based; parameters: dose 20 mg/kg; summary of the method: as §4
[19] = target: Matrix metalloproteinase-9 (Homo sapiens) (UniProt P14780); test: Inhibition of MMP9 in human MDA-MB-231 cells at 20 uM up to 12 hrs by gelatin-zymogrphy; assay type: cell-based; summary of the method: as §3
Matrix metalloproteinase-9 (Homo sapiens), sequence (P14780 whole entry): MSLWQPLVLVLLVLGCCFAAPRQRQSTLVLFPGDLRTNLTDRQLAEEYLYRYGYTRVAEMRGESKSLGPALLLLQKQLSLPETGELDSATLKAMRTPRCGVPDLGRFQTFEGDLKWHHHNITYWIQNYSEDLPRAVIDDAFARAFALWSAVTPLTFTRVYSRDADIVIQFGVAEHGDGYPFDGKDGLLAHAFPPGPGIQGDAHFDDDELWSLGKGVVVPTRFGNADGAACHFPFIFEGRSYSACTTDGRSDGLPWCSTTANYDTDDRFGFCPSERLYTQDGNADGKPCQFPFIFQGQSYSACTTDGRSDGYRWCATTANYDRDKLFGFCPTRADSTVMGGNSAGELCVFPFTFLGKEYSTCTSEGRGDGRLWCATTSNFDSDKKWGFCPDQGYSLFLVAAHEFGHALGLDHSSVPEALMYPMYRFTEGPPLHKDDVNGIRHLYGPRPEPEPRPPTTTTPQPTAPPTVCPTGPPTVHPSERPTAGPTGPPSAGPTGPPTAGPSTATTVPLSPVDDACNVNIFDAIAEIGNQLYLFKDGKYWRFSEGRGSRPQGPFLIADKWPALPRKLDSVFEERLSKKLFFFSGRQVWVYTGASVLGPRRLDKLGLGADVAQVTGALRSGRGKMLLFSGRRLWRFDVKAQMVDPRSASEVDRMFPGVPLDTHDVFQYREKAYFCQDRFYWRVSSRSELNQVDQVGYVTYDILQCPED

MDA-MB-231 [20] = test: Upregulation of TIMP2 expression in human MDA-MB-231 cells at 1.1 to 3.6 uM after 12 hrs by Western blot analysis; assay type: functional, cell-based
MDA-MB-231 [21] = test: Antiinvasive activity against human MDA-MB-231 cells xenografted in athymic nude BALB/c mouse assessed as decrease in lung metastasis at 5 and 20 mg/kg, ip administered 3 times per week starting 1 week prior to xenografting measured after 5 weeks by hematoxylin-staining relative to control; assay type: functional, organism-based; parameters: dose 20 mg/kg; summary of the method: as §4
MDA-MB-231 [22] = test: Downregulation of MMP9 expression in human MDA-MB-231 cells at 0.1 to 0.9 uM after 12 hrs by Western blot analysis; assay type: functional, cell-based
MDA-MB-231 [23] = test: Downregulation of MMP2 in human MDA-MB-231 cells at 10 uM by Western blot analysis; assay type: functional, cell-based
Summary of the method: (§5)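 MDA-MB-231 cells in DMEM with 10% FBS at 37 °C were treated for 12 h. Whole-cell lysates were made in RIPA buffer (pH 7.5) at 4 °C, then SDS-PAGE, nitrocellulose transfer, and immunoblotting for MMP-2 and MMP-9, with β-actin as loading control. Detection was by HRP secondary antibody and chemiluminescence. Relative band density was quantified by densitometry.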

MDA-MB-231 [24] = test: Downregulation of MMP9 in human MDA-MB-231 cells at 10 uM by Western blot analysis; assay type: functional, cell-based; summary of the method: as §5
MDA-MB-231 [25] = test: Downregulation of MMP2 in human MDA-MB-231 cells at 50 uM by Western blot analysis; assay type: functional, cell-based
MDA-MB-231 [26] = test: Downregulation of MMP9 in human MDA-MB-231 cells at 50 uM by Western blot analysis; assay type: functional, cell-based

Row | inhibition [1] | inhibition [4] | inhibition [6] | Structure (SMILES) | inhibition (MDA-MB-231 [2]) | Activity (MDA-MB-231 [3]) | Activity (SK-HEP1) | inhibition (MDA-MB-231 [5]) | Activity (MDA-MB-231 [7]) | Activity (MDA-MB-231 [10]) | Activity (MDA-MB-231 [12]) | further results
1 | Dose-dependent effect | Dose-dependent effect | Active | COc1cc(O)c2c(c1)oc(=O)c1c3cc(O)c(O)cc3oc21 | Active | Dose-dependent effect | Active | Dose-dependent effect | Active | Active | Active | Activity (MDA-MB-231 [8]): Active; inhibition [9]: Active; Activity (MDA-MB-231 [11]): Active; Activity (MDA-MB-231 [13]): Active
2 | Dose-dependent effect | Dose-dependent effect | Active | O=c1oc2cc(O)cc(O)c2c2oc3cc(O)c(O)cc3c12 | Active | Dose-dependent effect | Active | Dose-dependent effect | Active | Active | Active | inhibition [14]: Active; Activity (MDA-MB-231 [15]): Active; inhibition [16]: Active; Activity (MDA-MB-231 [17]): Active; Activity (MDA-MB-231 [18]): Active; inhibition [19]: Active; Activity (MDA-MB-231 [20]): Active; Activity (MDA-MB-231 [21]): Active; Activity (MDA-MB-231 [22]): Active
3 |  |  |  | S=C(S)N1CCCC1 |  |  |  |  |  |  |  | Activity (MDA-MB-231 [23]): Active; Activity (MDA-MB-231 [24]): Active
4 |  |  |  | COc1cccc(-c2cc(=O)c3ccccc3o2)c1N |  |  |  |  |  |  |  | Activity (MDA-MB-231 [25]): Active; Activity (MDA-MB-231 [26]): Active
